From ChEMBL document CHEMBL4219071, “New histone demethylase LSD1 inhibitor selectively targets teratocarcinoma and embryonic carcinoma cells” (Bioorg Med Chem, 2018)
Calls of active or inactive are those of the source. The calls are words filed in the database; no cut-off is given here.

Key:
PA-1 [1] = test: Cytotoxicity against human PA1 cells at 2 uM after 16 to 30 hrs hrs by microscopic analysis; assay type: functional, cell-based
Procedure, shortened: (§1)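 Actively growing (30–50% confluent) cells were given a single 2 μM dose, with DMSO as the vehicle control, for 16 h. They were imaged by microscopy with a 10×10 lens. Triplicate dishes (technical repeats) were trypsinised, diluted and blindly counted on a hemacytometer, averaging the four corner squares to give cells per dish. Treated and control means were compared by two-tailed t-test.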

F9 [2] = test: Cytotoxicity against mouse F9 cells at 2 uM after 16 to 30 hrs hrs by microscopic analysis; assay type: functional, cell-based; procedure, shortened: as §1
HCT-116 [3] = test: Cytotoxicity against human HCT116 cells at 2 uM after 16 to 30 hrs hrs by microscopic analysis; assay type: functional, cell-based; procedure, shortened: as §1
[4] = biological target: Lysine-specific histone demethylase 1A (Homo sapiens) (UniProt O60341); test: Inhibition of LSD1 in human PA1 cells assessed as downregulation of SOX2 protein expression at 20 to 40 uM after 16 hrs by Western blot analysis; assay type: cell-based
Procedure, shortened: (§2)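 PA-1 cells in log-phase growth were exposed to CBB3001 for 16 hours and lysed directly in buffer containing 0.5% SDS. Equalized lysates were Western blotted for SOX2, OCT4, LSD1, H3K4me1/2/3 and histone H3 using specific antibodies, with band quantification.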

[5] = biological target: Lysine-specific histone demethylase 1A (Mus musculus) (UniProt Q6ZQ88); test: Inhibition of LSD1 in mouse F9 cells assessed as downregulation of SOX2 protein at 20 to 40 uM by Western blot analysis; assay type: cell-based
Procedure, shortened: (§3)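 F9 cells exposed 30 h to a range of concentrations, then lysed directly in 0.5% SDS lysis buffer with protein loads equalized. SOX2 and OCT4 detected by Western blot, actin as loading control, bands quantified.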

HCT-116 [6] = test: Effect on H3K4me3 levels in human HCT116 cells at 20 uM after 16 hrs by Western blot analysis; assay type: functional, cell-based
Procedure, shortened: (§4)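 HCT116 or PA-1 cells exposed 16 h to a range of concentrations. Total histones extracted. Mono-, di- and trimethylated H3K4 and total histone H3 detected by Western blot with specific antibodies and quantified.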

HCT-116 [7] = test: Cytotoxicity against human HCT116 cells assessed as cell growth inhibition at >40 uM after 16 hrs by microscopic analysis; assay type: functional, cell-based
Procedure, shortened: (§5)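 Actively growing HCT116 or PA-1 cells (30–50% confluent), DMSO vehicle control, exposed 16 h over a range of concentrations. Cells imaged by microscope (10×10 lens). Triplicate dishes trypsinized, diluted, spotted blind on a hemacytometer, four corners counted for mean cells per dish. Treated vs control compared by two-tailed t-test. Three independent experiments.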

PA-1 [8] = test: Effect on H3K4me3 levels in human PA1 cells at 20 uM after 16 hrs by Western blot analysis; assay type: functional, cell-based; procedure, shortened: as §4
[9] = biological target: Lysine-specific histone demethylase 1A (Homo sapiens) (UniProt O60341); test: Inhibition of LSD1 in human PA1 cells assessed as downregulation of OCT4 protein at 10 to 40 uM after 16 hrs by Western blot analysis
[10] = biological target: Lysine-specific histone demethylase 1A (Homo sapiens) (UniProt O60341); test: Inhibition of LSD1 in human HCT116 cells assessed as increase in H3K4me2 levels at 20 uM after 16 hrs by Western blot analysis; assay type: cell-based
Procedure, shortened: (§6)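 Actively growing HCT116 or PA-1 cells were treated with CBB3001 or DMSO vehicle for 16 hours. Total histones were extracted, and mono-, di- and trimethylated H3K4 and total histone H3 were probed by Western blot with specific antibodies and quantified. Treatments were run in technical triplicate.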

[11] = biological target: Lysine-specific histone demethylase 1A (Mus musculus) (UniProt Q6ZQ88); test: Inhibition of LSD1 in mouse F9 cells assessed as downregulation of OCT4 protein at 20 to 40 uM by Western blot analysis; assay type: cell-based; procedure, shortened: as §3
[12] = biological target: Lysine-specific histone demethylase 1A (Homo sapiens) (UniProt O60341); test: Inhibition of LSD1 in human HCT116 cells assessed as increase in H3K4me1 levels at 20 uM after 16 hrs by Western blot analysis; assay type: cell-based; procedure, shortened: as §6
F9 [13] = test: Growth inhibition of mouse F9 cells at 20 to 40 uM after 30 hrs by microscopic analysis; assay type: functional, cell-based
Procedure, shortened: (§7)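 F9 or NIH3T3 cells in active growth, exposed 30 h to a range of concentrations with DMSO controls, then imaged by microscope. Triplicate dishes trypsinized and counted blind on a hemacytometer (four corners, mean cells per dish). Control vs treated compared by two-tailed equal-variance t-test.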

[14] = biological target: Lysine-specific histone demethylase 1A (Homo sapiens) (UniProt O60341); test: Inhibition of LSD1 in human PA1 cells assessed as downregulation of OCT4 protein expression at 20 uM after 16 hrs by Western blot analysis; assay type: cell-based; procedure, shortened: as §2
[15] = biological target: Lysine-specific histone demethylase 1A (Homo sapiens) (UniProt O60341); test: Inhibition of LSD1 in human PA1 cells assessed as downregulation of SOX2 protein at 10 to 40 uM after 16 hrs by Western blot analysis
[16] = biological target: Lysine-specific histone demethylase 1A (Homo sapiens) (UniProt O60341); test: Inhibition of LSD1 in human PA1 cells assessed as increase in H3K4me1 levels at 20 uM after 16 hrs by Western blot analysis; assay type: cell-based; procedure, shortened: as §6
NIH3T3 = test: Growth inhibition of mouse NIH/3T3 cells at 20 to 40 uM after 30 hrs by microscopic analysis; assay type: cell-based; settings: nih3t3, 30 h; procedure, shortened: as §7
[17] = biological target: Lysine-specific histone demethylase 1A (Homo sapiens) (UniProt O60341); test: Inhibition of LSD1 in human PA1 cells assessed as increase in H3K4me2 levels at 20 uM after 16 hrs by Western blot analysis; assay type: cell-based; procedure, shortened: as §6
PA-1 [18] = test: Cytotoxicity against human PA1 cells assessed as cell growth inhibition at 5 to 20 uM after 12 to 16 hrs by microscopic analysis; assay type: functional, cell-based; procedure, shortened: as §5
PA-1 [19] = test: Reversible growth inhibitory activity of human PA1 cells at 20 to 40 uM preincubated for 24 hrs followed by 24 hrs recovery by microscopic analysis; assay type: functional, cell-based
Procedure, shortened: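 PA-1 cells in active growth, exposed 24 h to a range of concentrations. Compound removed, cells washed extensively and regrown 24 h in fresh medium without compound. Cells imaged, then triplicate dishes trypsinized and counted blind on a hemacytometer (four corners). Three independent experiments.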

Row | SMILES | Activity (PA-1 [1]) | Activity (F9 [2]) | Activity (HCT-116 [3]) | inhibition [4] | inhibition [5] | Activity (HCT-116 [6]) | growth inhibition (GI) (HCT-116 [7]) | Activity (PA-1 [8]) | inhibition [9] | inhibition [10] | inhibition [11] | inhibition [12] | growth inhibition (GI) (F9 [13]) | inhibition [14] | inhibition [15] | inhibition [16] | growth inhibition (GI) (NIH3T3) | inhibition [17] | growth inhibition (GI) (PA-1 [18]) | growth inhibition (GI) (PA-1 [19])
1 | N[C@H]1CC[C@H](N[C@@H]2C[C@H]2c2ccccc2)CC1 | Active | Active | Active | – | – | – | – | – | – | – | – | – | – | – | – | – | – | – | – | –
2 | CC(C)(C)OC(=O)N[C@@H]1C[C@H]1c1ccc(OC(=O)OC(C)(C)C)cc1 | – | – | – | Active | Active | inactive | inactive | inactive | Active | Active | Active | Active | Active | Active | Active | Active | Non-Toxic | Active | Active | inactive
